ChEMBL document CHEMBL3526081 (Drug Metab Dispos, 2011)

How the values were obtained:
[1] = Drug metabolism in cynomolgus monkey liver microsomes assessed as 1alpha-hydroxylcinobufagin formation at 100 uM at 37 degC after 30 mins by UFLC-ESI-MS analysis in presence of NADPH-generating system; format: ADME, Macaca fascicularis; details: 0.5 h
How it was run: (§1)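 Liver microsomes (0.3 mg protein/ml) incubated with 100 µM substrate at 37°C for 30 min, in 100 mM potassium phosphate pH 7.4 with NADPH-generating system (1 mM NADP+, 10 mM glucose 6-phosphate, 1 unit/ml G6PDH, 4 mM MgCl2). Acetonitrile ≤1% final. Stopped with ice-cold acetonitrile and centrifuged. Metabolites identified by UFLC-ESI-MS and quantified by UFLC-DAD at 294 nm against authentic standard curves.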

[2] = tested on: Liver microsome; assay: Drug metabolism in human liver microsomes assessed as 1alpha-hydroxylcinobufagin formation at 100 uM at 37 degC after 30 mins by UFLC-ESI-MS analysis in presence of NADPH-generating system; format: ADME; details: 0.5 h
How it was run: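 CB (100 µM; acetonitrile ≤1% final) was incubated with pooled HLM (0.3 mg/ml) plus NADPH-generating system (1 mM NADP+, 10 mM glucose 6-phosphate, 1 unit/ml G6PDH, 4 mM MgCl2) in pH 7.4 phosphate buffer at 37°C for 30 min. Products were identified by UFLC-ESI-MS and quantified by UFLC-DAD at 294 nm.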

[3] = Drug metabolism in cynomolgus monkey liver microsomes assessed as 5beta-hydroxylcinobufagin formation at 100 uM at 37 degC after 30 mins by UFLC-ESI-MS analysis in presence of NADPH-generating system; format: ADME, Macaca fascicularis; details: 0.5 h; how it was run: as §1
[4] = Drug metabolism in Swiss-Hauschka (ICR) mouse liver microsomes assessed as dihydroxylcinobufagin formation at 100 uM at 37 degC after 30 mins by UFLC-ESI-MS analysis in presence of NADPH-generating system; format: ADME; details: 0.5 h; how it was run: as §1
[5] = tested on: Liver microsome; assay: Drug metabolism in human liver microsomes assessed as 5beta-hydroxylcinobufagin formation at 100 uM at 37 degC after 30 mins by […] in presence of 1 uM ketoconazole CYP3A4 inhibitor; format: ADME; details: 0.5 h
[6] = tested on: Liver microsome; assay: Drug metabolism in human liver microsomes assessed as 1alpha-hydroxylcinobufagin formation at 100 uM at 37 degC after 30 mins […] in presence of 2.5 uM 8-methoxypsoralen CYP2A6 inhibitor; format: ADME; details: 0.5 h
[7] = tested on: Liver microsome; assay: Drug metabolism in human liver microsomes assessed as 5beta-hydroxylcinobufagin formation at 100 uM at 37 degC after 30 mins […] in presence of 50 uM triethylenethiophosphoramide CYP2B6 inhibitor; format: ADME; details: 0.5 h
[8] = tested on: Liver microsome; assay: Drug metabolism in human liver microsomes assessed as 1alpha-hydroxylcinobufagin formation at 100 uM at 37 degC after 30 mins […] in presence of 2 uM montelukast CYP2C8 inhibitor; format: ADME; details: 0.5 h
[9] = tested on: Liver microsome; assay: Drug metabolism in human liver microsomes assessed as 1alpha-hydroxylcinobufagin formation at 100 uM at 37 degC after 30 mins […] in presence of 10 uM sulfaphenazole CYP2C9 inhibitor; format: ADME; details: 0.5 h
[10] = tested on: Liver microsome; assay: Drug metabolism in human liver microsomes assessed as 1alpha-hydroxylcinobufagin formation at 100 uM at 37 degC after 30 mins […] in presence of 20 uM omeprazole CYP2C19 inhibitor; format: ADME; details: 0.5 h
[11] = tested on: Liver microsome; assay: Drug metabolism in human liver microsomes assessed as 1alpha-hydroxylcinobufagin formation at 100 uM at 37 degC after 30 mins by UFLC-ESI-MS analysis in presence of 10 uM quinidine CYP2D6 inhibitor; format: ADME; details: 0.5 h
How it was run: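 Pooled human liver microsomes (10 donors, both sexes) in 100 mM potassium phosphate pH 7.4 were incubated with CB and a selective P450 inhibitor. Reaction was started with NADPH-generating system after 3 min preincubation at 37°C and stopped with ice-cold acetonitrile. Hydroxylated products were quantified by UFLC-DAD at 294 nm; three experiments in duplicate.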

[12] = tested on: Liver microsome; assay: Drug metabolism in beagle dog liver microsomes assessed as 1alpha-hydroxylcinobufagin formation at 100 uM at 37 degC after 30 mins by UFLC-ESI-MS analysis in presence of 10 uM furafylline CYP1A2 inhibitor; format: ADME, Canis lupus familiaris; details: 0.5 h
How it was run: (§2)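 Chemical inhibition: selective P450 inhibitors (furafylline, sulfaphenazole, ketoconazole) added to liver microsome incubations in 100 mM potassium phosphate pH 7.4 with NADPH-generating system at 37°C. Hydroxylated metabolite formation quantified by UFLC at 294 nm against standards. Mean ± S.D. of three experiments in duplicate.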

[13] = Drug metabolism in Colony-bred Chinese Bama minipig liver microsomes assessed as 1alpha-hydroxylcinobufagin formation at 100 uM at 37 degC after 30 mins by UFLC-ESI-MS analysis in presence of 10 uM furafylline CYP1A2 inhibitor; format: ADME, Sus scrofa; details: pig, 0.5 h; how it was run: as §2
[14] = Drug metabolism in cynomolgus monkey liver microsomes assessed as 1alpha-hydroxylcinobufagin formation at 100 uM at 37 degC after 30 mins by UFLC-ESI-MS analysis in presence of 10 uM furafylline CYP1A2 inhibitor; format: ADME, Macaca fascicularis; details: 0.5 h; how it was run: as §2
[15] = tested on: Liver microsome; assay: Drug metabolism in beagle dog liver microsomes assessed as 1alpha-hydroxylcinobufagin formation at 100 uM at 37 degC after 30 mins by UFLC-ESI-MS analysis in presence of 10 uM sulfaphenazole CYP2C9 inhibitor; format: ADME, Canis lupus familiaris; details: 0.5 h; how it was run: as §2
[16] = Drug metabolism in cynomolgus monkey liver microsomes assessed as 1alpha-hydroxylcinobufagin formation at 100 uM at 37 degC after 30 mins by UFLC-ESI-MS analysis in presence of 10 uM sulfaphenazole CYP2C9 inhibitor; format: ADME, Macaca fascicularis; details: 0.5 h; how it was run: as §2
[17] = tested on: Liver microsome; assay: Drug metabolism in beagle dog liver microsomes assessed as 1alpha-hydroxylcinobufagin formation at 100 uM at 37 degC after 30 mins by UFLC-ESI-MS analysis; format: ADME, Canis lupus familiaris; details: 0.5 h, read-out: Km(app); how it was run: as §1
[18] = Drug metabolism in Colony-bred Chinese Bama minipig liver microsomes assessed as 1alpha-hydroxylcinobufagin formation at 100 uM at 37 degC after 30 mins by UFLC-ESI-MS analysis; format: ADME, Sus scrofa; details: pig, 0.5 h, read-out: Km(app); how it was run: as §1
[19] = Ratio of Vmax/Km in cynomolgus monkey liver microsomes assessed as 1alpha-hydroxylcinobufagin formation at 100 uM […] by UFLC-ESI-MS analysis; format: ADME, Macaca fascicularis; details: 0.5 h
[20] = Drug metabolism in cynomolgus monkey liver microsomes assessed as 5beta-hydroxylcinobufaginn formation per mg of protein at 100 uM […] by UFLC-ESI-MS analysis; format: ADME, Macaca fascicularis; details: 0.5 h
[21] = Drug metabolism in Swiss-Hauschka (ICR) mouse liver microsomes assessed as 5beta-hydroxylcinobufaginn formation per mg of protein at 100 uM at 37 degC after 30 mins by UFLC-ESI-MS analysis; format: ADME; details: 0.5 h; how it was run: as §1
[22] = Drug metabolism in Colony-bred Chinese Bama minipig liver microsomes assessed as 5beta-hydroxylcinobufaginn formation at 100 uM at 37 degC after 30 mins by UFLC-ESI-MS analysis; format: ADME, Sus scrofa; details: pig, 0.5 h, read-out: Km(app); how it was run: as §1
[23] = Drug metabolism in cynomolgus monkey liver microsomes assessed as 1alpha-hydroxylcinobufagin formation per mg of protein at 100 uM at 37 degC after 30 mins by UFLC-ESI-MS analysis; format: ADME, Macaca fascicularis; details: 0.5 h; how it was run: as §1
[24] = tested on: Liver microsome; assay: Drug metabolism in human liver microsomes assessed as 5beta-hydroxylcinobufagin formation at 100 uM at 37 degC after 30 mins […] in presence of 50 uM clomethiazole CYP2E1 inhibitor; format: ADME; details: 0.5 h
[25] = tested on: Liver microsome; assay: Drug metabolism in human liver microsomes assessed as 1alpha-hydroxylcinobufagin formation at 100 uM […] by UFLC-ESI-MS analysis; format: ADME; details: 0.5 h, read-out: Km(app)

CC(=O)O[C@H]1[C@H]2O[C@]23[C@@H]2CC[C@@H]4C[C@@H](O)CC[C@]4(C)[C@H]2CC[C@]3(C)[C@H]1c1ccc(=O)oc1 [CINOBUFAGIN]
Drug metabolism [1]: metabolite_detected | Drug metabolism [2]: metabolite_detected | Drug metabolism [3]: metabolite_detected | Drug metabolism [4]: metabolite_detected | Drug metabolism [5]: metabolite_not_detected | Drug metabolism [6]: metabolite_detected | Drug metabolism [7]: metabolite_detected | Drug metabolism [8]: metabolite_detected | Drug metabolism [9]: metabolite_detected | Drug metabolism [10]: metabolite_detected | Drug metabolism [11]: metabolite_detected | Drug metabolism [12]: metabolite_detected | Drug metabolism [13]: metabolite_detected | Drug metabolism [14]: metabolite_detected | Drug metabolism [15]: metabolite_detected | Drug metabolism [16]: metabolite_detected | Km [17]: 3.3 µM | Km [18]: 17.2 µM | Vmax/Km [19]: 62 µL/min/mg | Vmax [20]: 1.84 nmol/min/mg | Vmax [21]: 6.51 nmol/min/mg | Km [22]: 11.9 µM | Vmax [23]: 2.12 nmol/min/mg | Drug metabolism [24]: metabolite_detected | Km [25]: 12.5 µM
